From ChEMBL document CHEMBL1155910, “Design of Helicobacter pylori glutamate racemase inhibitors as selective antibacterial agents: a novel pro-drug approach to increase exposure” (Bioorg Med Chem Lett, 2008)
In brackets after ≈: the same amount, converted by molar mass.

Legend:
[1] = Intrinsic clearance in human liver microsome; assay type: ADME; conditions: liver microsomes
How it was run: (§1)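 Compounds incubated in vitro with human or mouse liver microsomes; parent and metabolite followed over roughly 30 min incubation; intrinsic clearance expressed as µl/min/mg.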

Glutamate racemase = biological target: T1, Glutamate racemase (Helicobacter pylori (strain ATCC 700392 / 26695) (Campylobacterpylori), UniProt P56068); experiment: Inhibition of Helicobacter pylori MurI
T1 sequence (P56068 whole entry): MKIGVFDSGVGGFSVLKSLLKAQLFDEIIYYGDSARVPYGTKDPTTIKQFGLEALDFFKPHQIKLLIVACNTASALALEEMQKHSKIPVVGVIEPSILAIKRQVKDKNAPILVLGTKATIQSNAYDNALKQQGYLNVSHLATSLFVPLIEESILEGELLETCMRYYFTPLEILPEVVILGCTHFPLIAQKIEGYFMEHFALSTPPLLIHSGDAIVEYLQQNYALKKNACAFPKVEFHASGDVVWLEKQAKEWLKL

[2] = Bioavailability in mouse; assay type: ADME, organism-based; conditions: in vivo
Helicobacter pylori [3] = experiment: Antibacterial activity against hefC-deficient Helicobacter pylori by NCCLS method; assay type: functional
How it was run: (§2)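 H. pylori MICs determined following NCCLS guidelines; values carry a twofold variance.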

[4] = Intrinsic clearance in mouse liver microsome; assay type: ADME; conditions: liver microsomes; how it was run: as §1
[5] = Aqueous solubility of compound; assay type: physicochemical; conditions: buffer
[6] = Bioavailability in mouse at 40 mg/kg, po; assay type: ADME, organism-based; conditions: in vivo
Helicobacter pylori [7] = experiment: Antibacterial activity against wild type Helicobacter pylori by NCCLS method; assay type: functional; how it was run: as §2
[8] = Equilibrium solubility of compound; assay type: physicochemical
Mus musculus = experiment: Plasma concentration in mouse at 40 mg/kg, po; assay type: ADME, organism-based; parameters: dose 40 mg/kg, route oral; conditions: in vivo

Row | Structure (SMILES) | microsomal CLint [1] [µL/min/mg] | IC50 (Glutamate racemase) [µM] | bioavailability [2] [%] | MIC (Helicobacter pylori [3]) [mg/L] | microsomal CLint [4] [µL/min/mg] | solubility [5] [µM] | bioavailability [6] [%] | MIC (Helicobacter pylori [7]) [mg/L] | solubility thermodynamic [8] [µM] | Cp (Mus musculus) [µg/mL]
1 | Cn1cc(C#N)cc1-c1c2c(=O)n(C)c(=O)n(CC3CC3)c2nn1Cc1ccnc2ccc(Cl)cc12 | < 14 | 0.026 | < 10 | 0.25 (≈ 0.5 µM) | 50 | < 0.4 | 7.5 | 0.5 (≈ 1 µM) | – | –
2 | Cn1cc(S(N)(=O)=O)nc1-c1c2c(=O)n(C)c(=O)n(CC3CC3)c2nn1Cc1c[nH]c2ccc(Cl)cc12 | 56 | 0.038 | – | 0.5 (≈ 0.921 µM) | > 100 | – | – | > 32 | – | –
3 | Cn1cc(S(C)(=O)=O)nc1-c1c2c(=O)n(C)c(=O)n(CC3CC3)c2nn1Cc1ccnc2ccc(Cl)cc12 | 23 | 0.16 | – | 4 (≈ 7.22 µM) | 56 | – | – | 16 (≈ 28.9 µM) | – | –
4 | Cc1oc(S(C)(=O)=O)cc1-c1c2c(=O)n(C)c(=O)n(CC3CC3)c2nn1Cc1cn(C)c2ccc(Cl)cc12 | > 100 | 0.057 | – | 0.5 (≈ 0.899 µM) | > 100 | – | – | 1 (≈ 1.8 µM) | – | –
5 | CNS(=O)(=O)c1cc(-c2c3c(=O)n(C)c(=O)n(CC4CC4)c3nn2Cc2c[nH]c3ccc(Cl)cc23)n(C)c1 | > 100 | 0.027 | – | 0.5 (≈ 0.899 µM) | > 100 | – | – | 16 (≈ 28.8 µM) | – | –
6 | CONS(=O)(=O)c1cc(-c2c3c(=O)n(C)c(=O)n(CC4CC4)c3nn2Cc2ccnc3ccc(Cl)cc23)n(C)c1 | – | 0.055 | – | 4 (≈ 6.85 µM) | – | – | – | 16 (≈ 27.4 µM) | – | –
7 | CONS(=O)(=O)c1cc(-c2c3c(=O)n(C)c(=O)n(CC4CC4)c3nn2Cc2c[nH]c3ccc(Cl)cc23)n(C)c1 | – | 0.036 | – | 8 (≈ 14 µM) | – | – | – | 8 (≈ 14 µM) | – | –
8 | Cn1c(=O)c2c(-c3oc(S(C)(=O)=O)cc3Cl)n(Cc3ccnc4ccc(Cl)cc34)nc2n(CC2CC2)c1=O | 19 | 0.059 | – | 4 (≈ 6.96 µM) | 22 | – | – | 4 (≈ 6.96 µM) | – | –
9 | Cc1oc(S(C)(=O)=O)cc1-c1c2c(=O)n(C)c(=O)n(CC3CC3)c2nn1Cc1ccnc2ccc(Cl)cc12 | 22 | 0.051 | – | – | 61 | – | – | 4 (≈ 7.22 µM) | – | –
10 | Cn1cc([S+](C)[O-])cc1-c1c2c(=O)n(C)c(=O)n(CC3CC3)c2nn1Cc1c[nH]c2ccc(Cl)cc12 (configuration not stated) | > 100 | 0.023 | – | 4 (≈ 7.62 µM) | > 100 | – | – | 16 (≈ 30.5 µM) | – | –
11 | Cn1cc([S+](C)[O-])cc1-c1c2c(=O)n(C)c(=O)n(CC3CC3)c2nn1Cc1ccnc2ccc(Cl)cc12 (configuration not stated) | > 100 | 0.037 | – | 0.5 (≈ 0.931 µM) | > 100 | – | 10 | 16 (≈ 29.8 µM) | 120 (≈ 64.4 µg/mL) | –
12 | Cn1cc(S(C)(=O)=O)cc1-c1c2c(=O)n(C)c(=O)n(CC3CC3)c2nn1Cc1ccnc2ccc(Cl)cc12 | 20 | 0.034 | – | 0.5 (≈ 0.904 µM) | < 14 | – | 60 | 2 (≈ 3.62 µM) | – | 1.2
13 | Cn1cc(S(C)(=O)=O)cc1-c1c2c(=O)n(C)c(=O)n(CC3CC3)c2nn1Cc1c[nH]c2ccc(Cl)cc12 | 49 | 0.026 | – | 0.5 (≈ 0.924 µM) | 64 | – | – | 4 (≈ 7.39 µM) | – | –
14 | Cn1cc(S(N)(=O)=O)cc1-c1c2c(=O)n(C)c(=O)n(CC3CC3)c2nn1Cc1ccnc2ccc(Cl)cc12 | 22 | 0.016 | – | 0.25 (≈ 0.451 µM) | < 14 | – | – | 32 (≈ 57.8 µM) | – | –
15 | Cn1cc(S(C)(=O)=O)nc1-c1c2c(=O)n(C)c(=O)n(CC3CC3)c2nn1Cc1c[nH]c2ccc(Cl)cc12 | 49 | 0.031 | – | 2 (≈ 3.69 µM) | > 100 | – | – | 16 (≈ 29.5 µM) | – | –
16 | Cn1c(=O)c2c(-c3ccc(S(C)(=O)=O)o3)n(Cc3ccnc4ccc(Cl)cc34)nc2n(CC2CC2)c1=O | 17 | 1.5 | – | > 64 | 14 | – | – | > 64 | – | –
17 | CNS(=O)(=O)c1cc(-c2c3c(=O)n(C)c(=O)n(CC4CC4)c3nn2Cc2ccnc3ccc(Cl)cc23)n(C)c1 | > 100 | 0.044 | – | 1 (≈ 1.76 µM) | > 100 | – | – | 16 (≈ 28.2 µM) | – | –
18 | Cn1cc(S(C)(=O)=O)cc1-c1c2c(=O)n(C)c(=O)n(CC3CC3)c2nn1Cc1cn(C)c2ccc(Cl)cc12 | 23 | 0.033 | – | 4 (≈ 7.21 µM) | 56 | – | – | 16 (≈ 28.8 µM) | – | –
